In ChEMBL document CHEMBL3407460, “Synthesis of novel thiazole-based 8,9-dihydro-7H-pyrimido[4,5-b][1,4]diazepines as potential antitumor and antifungal agents” (2015):
In brackets after ≈: the same amount, converted by molar mass.

How the values were obtained:
Type in all cases: functional
Cryptococcus neoformans [1] = assay: Antifungal activity against Cryptococcus neoformans ATCC 32264 assessed as growth inhibition at 62.5 ug/ml after 48 hrs by broth microdilution method; settings: ATCC 32264, 48 h
In short: (§1)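 CLSI M27-A3 broth microdilution in RPMI-1640. Compound stocks were made in DMSO (final at most 1%) and tested at final levels of 250 to 0.98. Inoculum was 1–5 × 10^3 CFU/mL, incubated 48 h at 30 °C in a moist, dark chamber. Growth and sterility control wells were included.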

Cryptococcus neoformans [2] = assay: Antifungal activity against Cryptococcus neoformans ATCC 32264 assessed as growth inhibition at 7.81 ug/ml after 48 hrs by broth microdilution method; settings: ATCC 32264, 48 h; in short: as §1
Cryptococcus neoformans [3] = assay: Antifungal activity against Cryptococcus neoformans ATCC 32264 assessed as growth inhibition at 31.25 ug/ml after 48 hrs by broth microdilution method; settings: ATCC 32264, 48 h; in short: as §1
Candida albicans [4] = assay: Antifungal activity against Candida albicans ATCC 10231 assessed as growth inhibition at 250 ug/ml after 48 hrs by broth microdilution method; settings: ATCC 10231, 48 h; in short: as §1
Candida albicans [5] = assay: Antifungal activity against Candida albicans ATCC 10231 assessed as growth inhibition at 7.81 ug/ml after 48 hrs by broth microdilution method; settings: ATCC 10231, 48 h; in short: as §1
Candida albicans [6] = assay: Antifungal activity against Candida albicans ATCC 10231 assessed as growth inhibition at 3.9 ug/ml after 48 hrs by broth microdilution method; settings: ATCC 10231, 48 h; in short: as §1
Cryptococcus neoformans [7] = assay: Antifungal activity against Cryptococcus neoformans ATCC 32264 assessed as growth inhibition at 15.62 ug/ml after 48 hrs by broth microdilution method; settings: ATCC 32264, 48 h; in short: as §1
Cryptococcus neoformans [8] = assay: Antifungal activity against Cryptococcus neoformans ATCC 32264 assessed as growth inhibition at 250 ug/ml after 48 hrs by broth microdilution method; settings: ATCC 32264, 48 h; in short: as §1
Cryptococcus neoformans [9] = assay: Antifungal activity against Cryptococcus neoformans ATCC 32264 assessed as growth inhibition at 125 ug/ml after 48 hrs by broth microdilution method; settings: ATCC 32264, 48 h; in short: as §1
Candida albicans [10] = assay: Antifungal activity against Candida albicans ATCC 10231 assessed as growth inhibition at 15.62 ug/ml after 48 hrs by broth microdilution method; settings: ATCC 10231, 48 h; in short: as §1
Candida albicans [11] = assay: Antifungal activity against Candida albicans ATCC 10231 assessed as growth inhibition at 125 ug/ml after 48 hrs by broth microdilution method; settings: ATCC 10231, 48 h; in short: as §1
Cryptococcus neoformans [12] = assay: Antifungal activity against Cryptococcus neoformans ATCC 32264 assessed as growth inhibition at 3.9 ug/ml after 48 hrs by broth microdilution method; settings: ATCC 32264, 48 h; in short: as §1
Candida albicans [13] = assay: Antifungal activity against Candida albicans ATCC 10231 assessed as growth inhibition at 62.5 ug/ml after 48 hrs by broth microdilution method; settings: ATCC 10231, 48 h; in short: as §1
Candida albicans [14] = assay: Antifungal activity against Candida albicans ATCC 10231 assessed as growth inhibition at 31.25 ug/ml after 48 hrs by broth microdilution method; settings: ATCC 10231, 48 h; in short: as §1
Cryptococcus neoformans [15] = assay: Antifungal activity against Cryptococcus neoformans IM 983040 clinical isolate after 48 hrs by broth microdilution method; settings: IM 983040, 48 h, read-out: MIC100
In short: (§2)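 Clinical isolates from the Malbrán Institute were grown on Sabouraud-chloramphenicol agar for 48 h at 30 °C, kept on Sabouraud-dextrose agar and subcultured every 15 days. M27-A3 RPMI-1640 microdilution used 1–5 × 10^3 CFU/mL, 48 h at 30 °C, OD405 read, triplicate. Endpoints MIC100, MIC80 and MIC50 were taken from % inhibition dose-response curves.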

Cryptococcus neoformans [16] = assay: Antifungal activity against Cryptococcus neoformans IM 983036 clinical isolate after 48 hrs by broth microdilution method; settings: IM 983036, 48 h, read-out: MIC100; in short: as §2
Cryptococcus neoformans [17] = assay: Antifungal activity against Cryptococcus neoformans IM 972724 clinical isolate after 48 hrs by broth microdilution method; settings: IM 972724, 48 h, read-out: MIC100; in short: as §2
Cryptococcus neoformans [18] = assay: Antifungal activity against Cryptococcus neoformans ATCC 32264 after 48 hrs by broth microdilution method; settings: ATCC 32264, 48 h, read-out: MIC100
Cryptococcus neoformans [19] = assay: Antifungal activity against Cryptococcus neoformans IM 961951 clinical isolate after 48 hrs by broth microdilution method; settings: IM 961951, 48 h, read-out: MIC100; in short: as §2
Cryptococcus neoformans [20] = assay: Antifungal activity against Cryptococcus neoformans IM 031631 clinical isolate after 48 hrs by broth microdilution method; settings: IM 031631, 48 h, read-out: MIC100; in short: as §2
Cryptococcus neoformans [21] = assay: Antifungal activity against Cryptococcus neoformans IM 972751 clinical isolate after 48 hrs by broth microdilution method; settings: IM 972751, 48 h, read-out: MIC100; in short: as §2
Cryptococcus neoformans [22] = assay: Antifungal activity against Cryptococcus neoformans IM 042074 clinical isolate after 48 hrs by broth microdilution method; settings: IM 042074, 48 h, read-out: MIC100; in short: as §2

Cc1ccc(C2=Nc3c(N)nc(N)nc3NC(c3sc(Cl)nc3Cl)C2)cc1 (stereo not given)
inhibition at 62.5 µg/mL (Cryptococcus neoformans [1]): 9.2% | inhibition at 7.81 µg/mL (Cryptococcus neoformans [2]): 0.93% | inhibition at 31.25 µg/mL (Cryptococcus neoformans [3]): 6.47% | inhibition at 250 µg/mL (Candida albicans [4]): 55.5% | inhibition at 7.81 µg/mL (Candida albicans [5]): 0% | inhibition at 3.9 µg/mL (Candida albicans [6]): 0% | inhibition at 15.62 µg/mL (Cryptococcus neoformans [7]): 4.57% | inhibition at 250 µg/mL (Cryptococcus neoformans [8]): 59.1% | inhibition at 125 µg/mL (Cryptococcus neoformans [9]): 18.3% | inhibition at 15.62 µg/mL (Candida albicans [10]): 1.41% | inhibition at 125 µg/mL (Candida albicans [11]): 21.3% | inhibition at 3.9 µg/mL (Cryptococcus neoformans [12]): 0% | inhibition at 62.5 µg/mL (Candida albicans [13]): 13.5% | inhibition at 31.25 µg/mL (Candida albicans [14]): 8.7%

COc1ccc(C2=Nc3c(N)nc(N)nc3NC(c3sc(Cl)nc3Cl)C2)cc1 (stereo not given)
inhibition at 62.5 µg/mL (Cryptococcus neoformans [1]): 23.1% | inhibition at 7.81 µg/mL (Cryptococcus neoformans [2]): 6.04% | inhibition at 31.25 µg/mL (Cryptococcus neoformans [3]): 13.2% | inhibition at 250 µg/mL (Candida albicans [4]): 62.6% | inhibition at 7.81 µg/mL (Candida albicans [5]): 12.4% | inhibition at 3.9 µg/mL (Candida albicans [6]): 10.4% | inhibition at 15.62 µg/mL (Cryptococcus neoformans [7]): 7.79% | inhibition at 250 µg/mL (Cryptococcus neoformans [8]): 77.1% | inhibition at 125 µg/mL (Cryptococcus neoformans [9]): 46.9% | inhibition at 15.62 µg/mL (Candida albicans [10]): 15.7% | inhibition at 125 µg/mL (Candida albicans [11]): 54.6% | inhibition at 3.9 µg/mL (Cryptococcus neoformans [12]): 0% | inhibition at 62.5 µg/mL (Candida albicans [13]): 23.2% | inhibition at 31.25 µg/mL (Candida albicans [14]): 21.2%

COc1cc(C2=Nc3c(N)nc(N)nc3NC(c3sc(Cl)nc3Cl)C2)cc(OC)c1OC (stereo not given)
inhibition at 62.5 µg/mL (Cryptococcus neoformans [1]): 9.28% | inhibition at 7.81 µg/mL (Cryptococcus neoformans [2]): 2.99% | inhibition at 31.25 µg/mL (Cryptococcus neoformans [3]): 7.09% | inhibition at 250 µg/mL (Candida albicans [4]): 15% | inhibition at 7.81 µg/mL (Candida albicans [5]): 0% | inhibition at 3.9 µg/mL (Candida albicans [6]): 0% | inhibition at 15.62 µg/mL (Cryptococcus neoformans [7]): 5.52% | inhibition at 250 µg/mL (Cryptococcus neoformans [8]): 77.5% | inhibition at 125 µg/mL (Cryptococcus neoformans [9]): 27.2% | inhibition at 15.62 µg/mL (Candida albicans [10]): 0% | inhibition at 125 µg/mL (Candida albicans [11]): 10.5% | inhibition at 3.9 µg/mL (Cryptococcus neoformans [12]): 1.65% | inhibition at 62.5 µg/mL (Candida albicans [13]): 7.26% | inhibition at 31.25 µg/mL (Candida albicans [14]): 9.84%

C[C@@H]1[C@H](O)[C@@H](C)/C=C/C=C/C=C/C=C/C=C/C=C/C=C/[C@H](O[C@@H]2O[C@H](C)[C@@H](O)[C@H](N)[C@@H]2O)C[C@@H]2O[C@](O)(C[C@@H](O)C[C@@H](O)[C@H](O)CC[C@@H](O)C[C@@H](O)CC(=O)O[C@H]1C)C[C@H](O)[C@H]2C(=O)O [AMPHOTERICIN B]
MIC (Cryptococcus neoformans [15]): 0.25 µg/mL (≈ 0.271 µM) | MIC (Cryptococcus neoformans [16]): 0.25 µg/mL (≈ 0.271 µM) | MIC (Cryptococcus neoformans [17]): 0.25 µg/mL (≈ 0.271 µM) | MIC (Cryptococcus neoformans [18]): 0.12 µg/mL (≈ 0.13 µM) | MIC (Cryptococcus neoformans [19]): 1 µg/mL (≈ 1.08 µM) | MIC (Cryptococcus neoformans [20]): 0.12 µg/mL (≈ 0.13 µM) | MIC (Cryptococcus neoformans [21]): 1 µg/mL (≈ 1.08 µM) | MIC (Cryptococcus neoformans [22]): 0.12 µg/mL (≈ 0.13 µM)
